Columns and labels:
[1] = melting temperature; fluorescence melt of hairpins on a sequencing array, two-state fit, raised by 9.35 °C to match UV melts; settings: sodium 0.088 M
Method in brief: (§1)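 Folding enthalpy and melting temperature were estimated with bootstrapped two-state fits and combined across four replicates by inverse-variance weighting, with fitted temperatures raised by 9.35 °C to match UV melts. The data were Cy3 fluorescence of library hairpins, with annealed Cy3 and quencher oligos, on a sequenced MiSeq flow cell in 50 mM Na-HEPES pH 8.0, 25 mM NaCl, imaged in 2.5 °C steps up to 60 °C and normalised to pre-quench Cy3 and control constructs.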

[2] = folding enthalpy; higher = less favourable; fluorescence melt of hairpins on a sequencing array, two-state fit; settings: sodium 0.088 M
Method in brief: as §1

| Sequence | Tm [1] [°C] | folding enthalpy [2] [kcal/mol] |
| --- | --- | --- |
| GTGTACGAAAGTATTCAC ((((((....)))..))) | 28.7 | -11.8 |
| GTGTAGGGAAACTTGCAC (((.(.(....).).))) | 29.4 | -17.7 |
| GTGTATGAAAATACAC ((((((....)))))) | 52.5 | -36.1 |
| GTGTATGGAAACATATAC ((.((((....)))).)) | 37.8 | -37 |
| GTGTATGGAAACGTACAC (((((.(....).))))) | 47.2 | -33.9 |
| GTGTCACCGAAAGGTCAC (((..(((....)))))) | 38.2 | -20.5 |
| GTGTCACGAAAGTGTCAC (((.(((....))).))) | 53.5 | -40.4 |
| GTGTCAGGAAACCGACAC (((((.(....).))))) | 49.2 | -42.6 |
| GTGTCCCGAAAGGGCAC (((.(((....)))))) | 65.2 | -26.1 |
| GTGTCCCGAAAGGGTCAC (((.(((....))).))) | 57.9 | -30.8 |
| GTGTCCGAAAGGAACAC ((((((....))).))) | 52.8 | -30 |
| GTGTCCGAAAGGAAGCAC ((((((....)))..))) | 38.6 | -19.2 |
| GTGTCCGAAAGGACGCAC ((((((....)))..))) | 57.8 | -10.4 |
| GTGTCCGAAAGGAGCAC ((((((....))).))) | 49 | -23.9 |
| GTGTCCGCGAAAGCGCAC (((..(((....)))))) | 40.5 | -14.1 |
| GTGTCCGGAAACGGATGC (..((((....))))..) | 48 | -25.7 |
| GTGTCGCGAAAGCGCAC (((.(((....)))))) | 56.6 | -18.8 |
| GTGTCGTCGAAAGACCAC (((..(((....)))))) | 38.4 | -19.2 |
| GTGTCTCGAAAGAGCCAC (((.(((....))).))) | 49.7 | -28.9 |
| GTGTCTCGAAAGAGGCAC (((.(((....))).))) | 61.3 | -38.5 |
| GTGTCTGAAAAGACAC ((((((....)))))) | 61 | -33.7 |
| GTGTCTGGAAACAAACAC ((((.((....)).)))) | 33.2 | -21.6 |
| GTGTCTGGAAACGGATAC ((.((.(....).)).)) | 36.6 | -17.2 |

| Sequence | Tm [1] [°C] | folding enthalpy [2] [kcal/mol] |
| --- | --- | --- |
| GTGTCTTCGAAAGAACAC (((..(((....)))))) | 32.9 | -17.2 |
| GTGTGACGAAAGTCCCAC (((.(((....))).))) | 50.5 | -25 |
| GTGTGCGAAAGCAACAC ((((((....))).))) | 61.3 | -30.1 |
| GTGTGCGAAAGCAATCAC ((((((....)))..))) | 39.9 | -16.1 |
| GTGTGCGAAAGCAGGCAC ((((((....)))..))) | 44.8 | -15.8 |
| GTGTGCGAAAGCAGTCAC ((((((....)))..))) | 38.5 | -16.5 |
| GTGTGCGAAAGCATACAC ((((((....)))..))) | 53.1 | -18.2 |
| GTGTGCGGAAACGCACGC (.(((((....))))).) | 66 | -16.4 |
| GTGTGTCGAAAGACGCAC (((.(((....))).))) | 61.4 | -37.7 |
| GTGTGTGAAAACACAC ((((((....)))))) | 64.3 | -36.7 |
| GTGTGTGGAAACACACAC (((((((....))))))) | 68.8 | -32.2 |
| GTGTGTGGAAACACGTAC ((..(((....)))..)) | 38.7 | -11.8 |
| GTGTGTGGAAACATACAC ((((.((....)).)))) | 48.6 | -39.6 |
| GTGTGTGGAAACATACGC (.((.((....)).)).) | 47 | -29.4 |
| GTGTTAGGAAACTAACGC (.(((((....))))).) | 47.4 | -21.8 |
| GTGTTAGGAAACTAATAC ((.((((....)))).)) | 37.2 | -23.9 |
| GTGTTATCGAAAGATCAC (((..(((....)))))) | 33.8 | -27.6 |
| GTGTTCACGAAAGTGCAC (((..(((....)))))) | 42.3 | -20.7 |
| GTGTTCCCGAAAGGGCAC (((..(((....)))))) | 46.1 | -22.4 |
| GTGTTCCGAAAGGACCAC (((.(((....))).))) | 49.7 | -38.4 |
| GTGTTCGAAAGAACCAC ((((((....))).))) | 43.5 | -13.3 |
| GTGTTCGAAAGAACTCAC ((((((....)))..))) | 38.1 | -13.7 |
| GTGTTCGGAAACGAATGC (..((((....))))..) | 42.1 | -24.9 |

| Sequence | Tm [1] [°C] | folding enthalpy [2] [kcal/mol] |
| --- | --- | --- |
| GTGTTCGGAAACGGACAC ((((.((....)).)))) | 55 | -44.6 |
| GTGTTGAAAAACAC (((((....))))) | 49.9 | -26.3 |
| GTGTTGCCGAAAGGCCAC (((..(((....)))))) | 57.8 | -10.3 |
| GTGTTGCGAAAGCATCAC (((.(((....))).))) | 54 | -30.7 |
| GTGTTGGCGAAAGCCCAC (((..(((....)))))) | 47 | -15.6 |
| GTGTTGGGAAACCAACAC (((((((....))))))) | 63.5 | -43.1 |
| GTGTTGGGAAACTAACAC (((((.(....).))))) | 46.7 | -36.4 |
| GTGTTTCGAAAGAATCAC (((.(((....))).))) | 45 | -39.3 |
| GTGTTTGGAAACAAATGC (..((((....))))..) | 34.8 | -21.7 |
| GTGTTTGGAAACAGACAC ((((.((....)).)))) | 44.1 | -36 |
| GTTAAACCGAAAGGTAAC (((..(((....)))))) | 29.9 | -15.2 |
| GTTAAAGAAATTTAAC ((((((....)))))) | 29.6 | -14.3 |
| GTTAAAGGAAACTTTGAC ((.((((....)))).)) | 33.2 | -16.7 |
| GTTAACACGAAAGTGAAC (((..(((....)))))) | 25.3 | -9.64 |
| GTTAACCGAAAGGTCAAC (((.(((....))).))) | 37.7 | -20.5 |
| GTTAACGAAAGTTAAAAC ((((((....)))..))) | 30.2 | -9.6 |
| GTTAACGGAAACGTTAGC (.(((((....))))).) | 42.9 | -21.3 |
| GTTAAGCGAAAGCTAAC (((.(((....)))))) | 44.4 | -18.5 |
| GTTAAGCGAAAGCTCAAC (((.(((....))).))) | 37.6 | -16.7 |
| GTTAAGGGAAACCTTAGC (.(((((....))))).) | 34.8 | -23.4 |
| GTTAATCGAAAGATAAC (((.(((....)))))) | 30.1 | -16.8 |
| GTTAATCGAAAGATCAAC (((.(((....))).))) | 30.2 | -14.7 |
| GTTAATCGAAAGATGAAC (((.(((....))).))) | 38.3 | -25.1 |

| Sequence | Tm [1] [°C] | folding enthalpy [2] [kcal/mol] |
| --- | --- | --- |
| GTTACACGAAAGTGAAAC (((.(((....))).))) | 45.3 | -23.6 |
| GTTACAGCGAAAGCTAAC (((..(((....)))))) | 28.2 | -11.1 |
| GTTACCCGAAAGGGAAAC (((.(((....))).))) | 48.6 | -21.6 |
| GTTACCGAAAGGTAAAC ((((((....))).))) | 48 | -15.7 |
| GTTACCGAAAGGTACAAC ((((((....)))..))) | 31.2 | -10.9 |
| GTTACCGAAAGGTGGAAC ((((((....)))..))) | 28.1 | -10.2 |
| GTTACCGAAAGGTTCAAC ((((((....)))..))) | 25 | -8.36 |
| GTTACCGGAAACAGTAAC (((((.(....).))))) | 32.8 | -17.2 |
| GTTACGAAAGTAAC (((((....))))) | 54.7 | -30 |
| GTTACGGGAAACCGTGAC ((.((((....)))).)) | 49.8 | -29.8 |
| GTTACTCGAAAGAGAAC (((.(((....)))))) | 31.5 | -13.7 |
| GTTACTGGAAACAGTAGC (.(((((....))))).) | 40.3 | -24.2 |
| GTTAGCCGAAAGGCAAC (((.(((....)))))) | 49.3 | -13.5 |
| GTTAGCCGAAAGGCCAAC (((.(((....))).))) | 40.3 | -16 |
| GTTAGCGAAAGCTACAAC ((((((....)))..))) | 30.4 | -8.63 |
| GTTAGCGAAAGCTAGAAC ((((((....)))..))) | 31.5 | -10 |
| GTTAGGCGAAAGCCAAC (((.(((....)))))) | 50.7 | -12.7 |
| GTTAGGCGAAAGCCCAAC (((.(((....))).))) | 37.2 | -13.8 |
| GTTAGGGCGAAAGCCAAC (((..(((....)))))) | 29.3 | -8.42 |
| GTTAGTGCGAAAGCAAAC (((..(((....)))))) | 28.3 | -10.6 |
| GTTATACGAAAGTAAAAC (((.(((....))).))) | 32.2 | -20.2 |
| GTTATAGGAAACTATAAC (((((((....))))))) | 45.4 | -35.5 |

Source: the array DNA melting data of Ke et al. (doi:10.1101/2024.01.08.574731)
